Series [1] addresses α-Glucosidase from Saccharomyces cerevisiae. The series can be described thus: α-Glucosidase inhibitory assay. The series is classed as biochemical. Particulars: for IC50: read-out: α-glucosidase inhibition (IC50).
The nature of series [2]: Cytotoxicity analysis. The series is classed as cell-based. Particulars: mouse, 3T3-L1 cells. The gist of the method:
(§1)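 3T3-L1 cells grown in high-glucose DMEM with 10% FBS and 2 mM glutamine at 37 °C, 5% CO2. Seeded at 1 × 10^4 cells per well with 30 nM insulin in detection medium for 24–48 h. Test compound at 0.01–1000 μg/mL for 72 h. Then MTT (0.5 mg/mL in phosphate buffer) for 4 h, DMSO solubilisation, A570. % viability reported as mean of triplicates ± SD.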

In series [3] the test system is 3T3-L1 cells. The series can be described thus: Glucose consumption assay in 3T3-L1 cells. It counts as cell-based. Particulars: Mus musculus.
Series [4] has as its system 3T3-L1 cells. The series can be described thus: Cytotoxicity analysis. The conditions noted are these: for % cell viability: MTT assay, 72 h. It counts as cell-based. The gist of the method:
as §1

Where [5] appears, read: 3T3-L1, read-out: glucose consumption (IC50, μM).

Where two headings read alike, the source gives them in different places.

Turning to `COc1ccc2oc3cccc(O)c3c(=O)c2c1` [Compound 4, 1-hydroxyl-7 methoxyxanthone], the IC50 in series [1] was greater than 100 µM; in series [3] (setting [5]), 23.2 µM. The viability at 72 h in series [2] is 102%.
On to `O=c1c2cc(O)ccc2oc2cccc(O)c12` [Compound 3, 1,7-dihydroxyxanthone], for which the IC50 in series [1] was greater than 100 µM. For the same molecule, the viability at 72 h in series [2] was found to be 105%.
Consider `CN(C)C(=N)N=C(N)N` [Metformin, reference compound], for which the viability at 72 h in series [2] was determined as 99.7%. Moreover, the IC50 in series [3] (setting [5]) was determined as 45.4 µM; in series [3] (3T3-L1, read-out: glucose consumption (IC50, μg/mL)), 6.3 µg/mL.
Take guttiferone I [Compound 2]: the IC50 in series [1] is 13.1 µM. Moreover, in series [4], the “toxicity to cells (in words)” value is “without causing toxicity to cells” and the “% cell viability” value turned out to be 98.7%. For the same molecule, the “toxicity to cells (in words)” value in series [4] (listed as Guttiferone I) is recorded as “without causing toxic effects”.
Regarding `C[C@H]1C(=O)CC[C@@H]2[C@]1(C)CC[C@H]1[C@@]2(C)CC[C@@]2(C)[C@@H]3CC(C)(C)CC[C@]3(C)CC[C@]12C` [Compound 9, friedelin], the IC50 in series [1] is greater than 100 µM; in series [3] (setting [5]) it was 18.5 µM. Also, the viability at 72 h in series [2] was 101%.
On to cowanol [Compound 7], for which, in series [1], the IC50 was found to be 18 µM. For the same molecule, the “% cell viability” value in series [4] is recorded as 100.9%.
With `C[C@H]1O[C@H](O[C@H]2[C@H](O)[C@@H](O)[C@@H](O[C@H]3[C@H](O)[C@@H](O)C(O)O[C@@H]3CO)O[C@@H]2CO)[C@H](O)[C@@H](O)[C@@H]1N[C@H]1C=C(CO)[C@@H](O)[C@H](O)[C@H]1O` (stereo partly drawn) [Acarbose, reference compound], the “% inhibition at 200 μg/mL (α-glucosidase)” value in series [1] (final concentration of 200 μg/mL) stood at 98.9%.
Turning to `CC(C)=CCC/C(C)=C/Cc1c(O)cc2oc3c(O)cccc3c(=O)c2c1O` [Compound 5, mangostinone], the IC50 in series [1] was greater than 100 µM; in series [3] (setting [5]), 16 µM. The viability at 72 h in series [2] is 93.1%.

What is called viability is a read-out of living cells in per cent, often relative to untreated cells. What is called % inhibition is the share of the control response that was lost under treatment. Low values mean a response near the control, high ones a response far below the control.

The values are drawn from PMC7184531 (Heliyon, 2020).
